Reference: ChEMBL document CHEMBL3286116, “Synthesis, biological evaluation and structure-activity correlation study of a series of imidazol-based compounds as Candida albicans inhibitors” (Eur J Med Chem, 2014)
≈ marks a conversion by molar mass, not a printed value.

Tests used:
Candida albicans [1] = test: Antifungal activity against Candida albicans ATCC 3153 after 48 hrs by CLSI broth microdilution method; format: functional; details: ATCC 3153, 48 h
In short: (§1)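 Yeast CLSI broth microdilution (M27-A3). Compounds dissolved in DMSO at 100× the top test concentration, then diluted as serial two-fold dilutions in RPMI 1640 to final 0.125–64. Inoculum was 1.0–1.5 × 10^3 cells mL−1, incubated at 35 °C and read for growth at 48 h. MIC is the lowest concentration giving ≥50% growth inhibition versus growth control. Reported as the median of five replicates and as the geometric mean.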

[2] = Cytotoxicity against human A549 cells after 48 hrs by MTT assay; format: cell-based
In short: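 A549 cells (ATCC CCL-185) seeded at 2 × 10^4/well in phenol-red-free RPMI 1640 with 10% FBS, L-glutamine, penicillin and streptomycin, at 37 °C and 5% CO2. Exposed 48 h to DMSO-dissolved compounds (final 16–256; at least five concentrations, triplicate). MTT added for 3–4 h, crystals solubilized, OD read at 570 nm. CC50 taken versus the DMSO control. Mean ± SD of two independent experiments.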

Cryptococcus neoformans [3] = test: Antifungal activity against Cryptococcus neoformans PMC 2103 after 72 hrs by CLSI broth microdilution method; format: functional; details: PMC 2103, 72 h
In short: (§2)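 Cryptococcus neoformans tested by CLSI broth microdilution in RPMI 1640, with serial two-fold dilutions from DMSO stocks at 100× the top concentration, final 0.125–64. Inoculum was 1.0–1.5 × 10^3 cells mL−1 at 35 °C, with growth read at 72 h. MIC is the lowest concentration with ≥50% growth inhibition versus control. Median of five replicates, plus geometric mean.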

Candida albicans [4] = test: Antifungal activity against Candida albicans ATCC 10261 after 48 hrs by CLSI broth microdilution method; format: functional; details: ATCC 10261, 48 h; in short: as §1
Candida albicans [5] = test: Antifungal activity against Candida albicans ATCC 20891 after 48 hrs by CLSI broth microdilution method; format: functional; details: ATCC 20891, 48 h; in short: as §1
Cryptococcus neoformans [6] = test: Antifungal activity against Cryptococcus neoformans PMC 2102 after 72 hrs by CLSI broth microdilution method; format: functional; details: PMC 2102, 72 h; in short: as §2
Cryptococcus neoformans [7] = test: Antifungal activity against Cryptococcus neoformans PMC 2136 after 72 hrs by CLSI broth microdilution method; format: functional; details: PMC 2136, 72 h; in short: as §2
Candida tropicalis [8] = test: Antifungal activity against Candida tropicalis PMC 0910 after 48 hrs by CLSI broth microdilution method; format: functional; details: PMC 0910, 48 h; in short: as §1
Candida albicans [9] = test: Antifungal activity against Candida albicans ATCC 76615 after 48 hrs by CLSI broth microdilution method; format: functional; details: ATCC 76615, 48 h; in short: as §1
Nakaseomyces glabratus [10] = test: Antifungal activity against Candida glabrata PMC 0807 after 48 hrs by CLSI broth microdilution method; format: functional; details: PMC 0807, 48 h; in short: as §1
[11] = tested on: Trichophyton mentagrophytes; test: Antifungal activity against Trichophyton mentagrophytes PMC 6531 after 72 hrs by CLSI broth microdilution method; format: functional; details: PMC 6531, 72 h
In short: (§3)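 Dermatophytes tested by CLSI broth microdilution for filamentous fungi (M38-A2). Serial two-fold dilutions of DMSO-dissolved compound in RPMI 1640, final 0.125–64. Inoculum was 0.4–5 × 10^4 CFU mL−1, incubated at 35 °C and read at 72 h. MIC80 is the lowest concentration giving ≥80% growth inhibition versus growth control. Median of five replicates, plus geometric mean.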

Candida albicans [12] = test: Antifungal activity against Candida albicans PMC 1011 after 48 hrs by CLSI broth microdilution method; format: functional; details: PMC 1011, 48 h; in short: as §1
Candida albicans [13] = test: Antifungal activity against Candida albicans ATCC 24433 after 48 hrs by CLSI broth microdilution method; format: functional; details: ATCC 24433, 48 h; in short: as §1
Candida albicans [14] = test: Antifungal activity against Candida albicans PMC 1041R after 48 hrs by CLSI broth microdilution method; format: functional; in short: as §1
Cryptococcus neoformans [15] = test: Antifungal activity against Cryptococcus neoformans PMC 2107 after 72 hrs by CLSI broth microdilution method; format: functional; details: PMC 2107, 72 h; in short: as §2
Nannizzia gypsea [16] = test: Antifungal activity against Microsporum gypseum PMC 7303 after 72 hrs by CLSI broth microdilution method; format: functional; details: PMC 7303, 72 h; in short: as §3
Candida tropicalis [17] = test: Antifungal activity against Candida tropicalis DSM 11953 after 48 hrs by CLSI broth microdilution method; format: functional; details: DSM 11953, 48 h; in short: as §1
Cryptococcus neoformans [18] = test: Antifungal activity against Cryptococcus neoformans DSM 11959 after 72 hrs by CLSI broth microdilution method; format: functional; details: DSM 11959, 72 h; in short: as §2
Candida albicans [19] = test: Antifungal activity against Candida albicans PMC 1040R after 48 hrs by CLSI broth microdilution method; format: functional; in short: as §1
Nakaseomyces glabratus [20] = test: Antifungal activity against Candida glabrata PMC 0853R after 48 hrs by CLSI broth microdilution method; format: functional; in short: as §1
[21] = tested on: Trichophyton mentagrophytes; test: Antifungal activity against Trichophyton mentagrophytes DSM 4870 after 72 hrs by CLSI broth microdilution method; format: functional; details: DSM 4870, 72 h; in short: as §3
Candida albicans [22] = test: Antifungal activity against Candida albicans ATCC 90028 after 48 hrs by CLSI broth microdilution method; format: functional; details: ATCC 90028, 48 h; in short: as §1
Candida parapsilosis [23] = test: Antifungal activity against Candida parapsilosis ATCC 22019 after 48 hrs by CLSI broth microdilution method; format: functional; details: Lodderomyces parapsilosis, ATCC 22019, 48 h; in short: as §1
[24] = tested on: Trichophyton mentagrophytes; test: Antifungal activity against Trichophyton mentagrophytes PMC 6515 after 72 hrs by CLSI broth microdilution method; format: functional; details: PMC 6515, 72 h; in short: as §3
Nannizzia gypsea [25] = test: Antifungal activity against Microsporum gypseum DSM 3824 after 72 hrs by CLSI broth microdilution method; format: functional; details: DSM 3824, 72 h; in short: as §3
Nakaseomyces glabratus [26] = test: Antifungal activity against Candida glabrata PMC 0851R after 48 hrs by CLSI broth microdilution method; format: functional; in short: as §1
Nakaseomyces glabratus [27] = test: Antifungal activity against Candida glabrata PMC 0850R after 48 hrs by CLSI broth microdilution method; format: functional; in short: as §1
[28] = tested on: Trichophyton mentagrophytes; test: Antifungal activity against Trichophyton mentagrophytes PMC 6503 after 72 hrs by CLSI broth microdilution method; format: functional; details: PMC 6503, 72 h; in short: as §3
Candida parapsilosis [29] = test: Antifungal activity against Candida parapsilosis DSM 11224 after 48 hrs by CLSI broth microdilution method; format: functional; details: Lodderomyces parapsilosis, DSM 11224, 48 h; in short: as §1
Candida albicans [30] = test: Antifungal activity against Candida albicans ATCC 10231 after 48 hrs by CLSI broth microdilution method; format: functional; details: ATCC 10231, 48 h; in short: as §1
Nannizzia gypsea [31] = test: Antifungal activity against Microsporum gypseum PMC 7331 after 72 hrs by CLSI broth microdilution method; format: functional; details: PMC 7331, 72 h; in short: as §3
[32] = tested on: Trichophyton mentagrophytes; test: Antifungal activity against Trichophyton mentagrophytes PMC 6552 after 72 hrs by CLSI broth microdilution method; format: functional; details: PMC 6552, 72 h; in short: as §3
Cryptococcus neoformans [33] = test: Antifungal activity against Cryptococcus neoformans PMC 2111 after 72 hrs by CLSI broth microdilution method; format: functional; details: PMC 2111, 72 h; in short: as §2
Nakaseomyces glabratus [34] = test: Antifungal activity against Candida glabrata PMC 0852R after 48 hrs by CLSI broth microdilution method; format: functional; in short: as §1
[35] = tested on: Trichophyton mentagrophytes; test: Antifungal activity against Trichophyton mentagrophytes PMC 6509 after 72 hrs by CLSI broth microdilution method; format: functional; details: PMC 6509, 72 h; in short: as §3
Cryptococcus neoformans [36] = test: Antifungal activity against Cryptococcus neoformans PMC 2115 after 72 hrs by CLSI broth microdilution method; format: functional; details: PMC 2115, 72 h; in short: as §2
Pichia kudriavzevii [37] = test: Antifungal activity against Candida krusei PMC 0613 after 48 hrs by CLSI broth microdilution method; format: functional; details: PMC 0613, 48 h; in short: as §1
Pichia kudriavzevii [38] = test: Antifungal activity against Candida krusei DSM 6128 after 48 hrs by CLSI broth microdilution method; format: functional; details: DSM 6128, 48 h; in short: as §1
Cryptococcus neoformans [39] = test: Antifungal activity against Cryptococcus neoformans PMC 2123 after 72 hrs by CLSI broth microdilution method; format: functional; details: PMC 2123, 72 h; in short: as §2
Nakaseomyces glabratus [40] = test: Antifungal activity against Candida glabrata PMC 0805 after 48 hrs by CLSI broth microdilution method; format: functional; details: PMC 0805, 48 h; in short: as §1
Candida albicans [41] = test: Antifungal activity against Candida albicans PMC 1042R after 48 hrs by CLSI broth microdilution method; format: functional; in short: as §1

O=C(Nc1ccc(N2CCN(c3ccc(Cl)cc3)CC2)cc1)OC(Cn1ccnc1)c1ccc(F)cc1 (stereo unspecified)
MIC50 (Candida albicans [1]): 8 µg/mL (≈ 15.4 µM)
CC50 at 48 h [2]: 172 µg/mL (≈ 330 µM)
MIC50 (Cryptococcus neoformans [3]): 0.25 µg/mL (≈ 0.481 µM)
MIC50 (Candida albicans [4]): 1 µg/mL (≈ 1.92 µM)
MIC50 (Candida albicans [5]): 0.125 µg/mL (≈ 0.24 µM)
MIC50 (Cryptococcus neoformans [6]): 0.25 µg/mL (≈ 0.481 µM)
MIC50 (Cryptococcus neoformans [7]): 0.125 µg/mL (≈ 0.24 µM)
MIC50 (Candida tropicalis [8]): 2 µg/mL (≈ 3.85 µM)
MIC50 (Candida albicans [9]): 8 µg/mL (≈ 15.4 µM)
MIC50 (Nakaseomyces glabratus [10]): 1 µg/mL (≈ 1.92 µM)
MIC80 [11]: 8 µg/mL (≈ 15.4 µM)
MIC50 (Candida albicans [12]): 0.25 µg/mL (≈ 0.481 µM)
MIC50 (Candida albicans [13]): 4 µg/mL (≈ 7.69 µM)
MIC50 (Candida albicans [14]): 1 µg/mL (≈ 1.92 µM)
MIC50 (Cryptococcus neoformans [15]): 0.25 µg/mL (≈ 0.481 µM)
MIC80 (Nannizzia gypsea [16]): 4 µg/mL (≈ 7.69 µM)
MIC50 (Candida tropicalis [17]): 0.5 µg/mL (≈ 0.962 µM)
MIC50 (Cryptococcus neoformans [18]): 0.25 µg/mL (≈ 0.481 µM)
MIC50 (Candida albicans [19]): 64 µg/mL (≈ 123 µM)
MIC50 (Nakaseomyces glabratus [20]): 4 µg/mL (≈ 7.69 µM)
MIC80 [21]: 8 µg/mL (≈ 15.4 µM)
MIC50 (Candida albicans [22]): 0.25 µg/mL (≈ 0.481 µM)
MIC50 (Candida parapsilosis [23]): 0.25 µg/mL (≈ 0.481 µM)
MIC80 [24]: 8 µg/mL (≈ 15.4 µM)
MIC80 (Nannizzia gypsea [25]): 4 µg/mL (≈ 7.69 µM)
MIC50 (Nakaseomyces glabratus [26]): 64 µg/mL (≈ 123 µM)
MIC50 (Nakaseomyces glabratus [27]): 1 µg/mL (≈ 1.92 µM)
MIC80 [28]: 8 µg/mL (≈ 15.4 µM)
MIC50 (Candida parapsilosis [29]): 0.125 µg/mL (≈ 0.24 µM)
MIC50 (Candida albicans [30]): 4 µg/mL (≈ 7.69 µM)
MIC80 (Nannizzia gypsea [31]): 8 µg/mL (≈ 15.4 µM)
MIC80 [32]: 8 µg/mL (≈ 15.4 µM)
MIC50 (Cryptococcus neoformans [33]): 0.5 µg/mL (≈ 0.962 µM)
MIC50 (Nakaseomyces glabratus [34]): 4 µg/mL (≈ 7.69 µM)
MIC80 [35]: 8 µg/mL (≈ 15.4 µM)
MIC50 (Cryptococcus neoformans [36]): 0.25 µg/mL (≈ 0.481 µM)
MIC50 (Pichia kudriavzevii [37]): 0.125 µg/mL (≈ 0.24 µM)
MIC50 (Pichia kudriavzevii [38]): 1 µg/mL (≈ 1.92 µM)
MIC50 (Cryptococcus neoformans [39]): 0.5 µg/mL (≈ 0.962 µM)
MIC50 (Nakaseomyces glabratus [40]): 0.125 µg/mL (≈ 0.24 µM)
MIC50 (Candida albicans [41]): 2 µg/mL (≈ 3.85 µM)
